Activity calls are given as the source filed them. The rule behind the calls is not given here.
Legend:
[1] = Binding affinity to recombinant Cryptococcus neoformans var. grubii H99 major aspartyl peptidase 1 assessed as inhibition constant
[2] = test system: Cryptococcus neoformans; assay: Antifungal activity against Cryptococcus neoformans var. grubii H99 expressing major aspartyl peptidase 1 assessed as growth inhibition measured after 48 hrs; type: functional, organism-based; details: dose 0.1-50 µM
Method in brief: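 C. neoformans H99 grown in YNB with 2% glucose; overnight cultures diluted to OD600 0.1 with 0.1, 1.0, 10 or 50 μM compound or 0.5% DMSO vehicle. Incubated at 30 °C on a tube rotator; terminal saturation density read as OD600 after 48 h. Triplicate cultures, mean ± standard deviation.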

[3] = test system: Cryptococcus neoformans; assay: Antifungal activity against may1delta Cryptococcus neoformans var. grubii H99 assessed as reduction of density in stationary phase at 50 uM measured upto 48 hrs; type: functional, organism-based; details: time hrs <=48
Method in brief: (§1)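 Logarithmically growing may1Δ (and H99) yeast pelleted and resuspended to OD600 0.1 in unbuffered YNB or YNB with 50 mM MES pH 6.5. Treated with 50 μM compound or 0.5% DMSO vehicle at 30 °C on a tube rotator. OD600 read every 2 h for 12 h, then at 24 and 48 h. Triplicate cultures, mean ± standard deviation.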

[4] = test system: Cryptococcus neoformans; assay: Antifungal activity against may1delta Cryptococcus neoformans var. grubii H99 assessed as reduction of density in logarithmic phase at 50 uM measured upto 48 hrs; type: functional, organism-based; details: time hrs <=48; method in brief: as §1
[5] = biological target: T1, Renin (Homo sapiens, UniProt P00797); assay: Inhibition of human renin assessed as inhibition constant using H-R-E(EDANS)-1HPFHLVIHT-K(DABCYL)-R-OH as susbtrate by spectrophotometric analysis
T1 sequence (P00797 whole entry): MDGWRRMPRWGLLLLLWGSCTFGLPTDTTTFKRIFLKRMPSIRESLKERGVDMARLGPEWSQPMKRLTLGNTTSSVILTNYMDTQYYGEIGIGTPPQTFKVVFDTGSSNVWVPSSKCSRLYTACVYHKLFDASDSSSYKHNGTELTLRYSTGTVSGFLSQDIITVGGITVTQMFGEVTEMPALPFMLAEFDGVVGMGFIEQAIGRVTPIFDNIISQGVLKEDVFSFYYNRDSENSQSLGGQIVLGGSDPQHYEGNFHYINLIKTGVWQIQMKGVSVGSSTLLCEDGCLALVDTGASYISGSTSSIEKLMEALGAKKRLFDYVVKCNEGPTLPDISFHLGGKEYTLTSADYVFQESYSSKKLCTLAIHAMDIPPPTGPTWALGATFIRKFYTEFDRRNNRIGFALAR

[6] = test system: HeLa; assay: Cytotoxicity against human HeLa cells assessed as cell viability by celltiter-glo luminescent cell viability assay; type: functional
[7] = test system: HL-60; assay: Cytotoxicity against human HL-60 cells assessed as cell viability by celltiter-glo luminescent cell viability assay; type: functional
[8] = biological target: Cathepsin D (Homo sapiens, UniProt P07339); assay: Inhibition of human cathepsin D assessed as inhibition constant using ACC-GKPILFFRILK-(DNP)-(dR)-NH2 as substrate by spectrophotometric analysis
[9] = biological target: T2, Cathepsin E (Homo sapiens, UniProt P14091); assay: Inhibition of human cathepsin E assessed as inhibition constant using ACC-GKPILFFRILK-(DNP)-(dR)-NH2 as substrate by spectrophotometric analysis
T2 sequence (P14091 whole entry): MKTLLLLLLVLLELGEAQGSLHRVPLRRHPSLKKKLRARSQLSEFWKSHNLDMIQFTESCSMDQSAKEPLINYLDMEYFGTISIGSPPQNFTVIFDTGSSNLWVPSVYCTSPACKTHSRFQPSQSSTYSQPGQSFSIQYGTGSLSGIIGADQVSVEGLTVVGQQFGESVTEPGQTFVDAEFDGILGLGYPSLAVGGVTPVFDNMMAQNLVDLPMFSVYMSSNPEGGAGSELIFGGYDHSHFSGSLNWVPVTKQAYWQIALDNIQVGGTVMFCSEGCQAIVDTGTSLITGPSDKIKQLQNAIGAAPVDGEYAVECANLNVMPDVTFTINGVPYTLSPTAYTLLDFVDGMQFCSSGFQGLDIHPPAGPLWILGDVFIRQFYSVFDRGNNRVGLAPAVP

[10] = test system: MCF7; assay: Cytotoxicity against human MCF7 cells assessed as cell viability by celltiter-glo luminescent cell viability assay; type: functional
[11] = test system: CCRF-CEM; assay: Cytotoxicity against human CCRF-CEM cells assessed as cell viability by celltiter-glo luminescent cell viability assay; type: cell-based
[12] = biological target: Human immunodeficiency virus type 1 protease (Human immunodeficiency virus 1, UniProt Q72874); assay: Inhibition of wild type HIV-1 protease assessed as initial inhibition constant by spectrophotometric analysis
[13] = test system: HepG2; assay: Cytotoxicity against human HepG2 cells assessed as cell viability by celltiter-glo luminescent cell viability assay; type: functional
[14] = Inhibition of porcine pepsin assessed as inhibition constant using BSA-bromophenol blue as substrate by spectrophotometric analysis; parameters: species or system Sus scrofa

Cathepsin D, sequence (P07339 65-162 limits assumed): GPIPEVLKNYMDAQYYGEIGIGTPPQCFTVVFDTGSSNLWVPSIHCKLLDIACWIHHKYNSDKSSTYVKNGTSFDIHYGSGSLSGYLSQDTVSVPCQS
Cathepsin D, sequence (P07339 169-412 limits assumed): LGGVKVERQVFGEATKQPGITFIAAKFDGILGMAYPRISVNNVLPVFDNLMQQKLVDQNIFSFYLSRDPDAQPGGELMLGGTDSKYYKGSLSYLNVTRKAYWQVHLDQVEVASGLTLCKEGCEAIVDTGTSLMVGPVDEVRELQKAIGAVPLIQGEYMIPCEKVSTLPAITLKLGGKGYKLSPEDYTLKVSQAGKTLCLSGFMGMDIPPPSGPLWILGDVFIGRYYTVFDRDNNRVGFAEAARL

Row | Compound | Ki [1] [nM] | further results
1 | CCOP(=O)(COc1ccc(C[C@H](NC(=O)O[C@H]2CO[C@H]3OCC[C@H]32)[C@H](O)CN(CC(C)C)S(=O)(=O)c2ccc(OC)cc2)cc1)OCC | 170 | –
2 | NC(=O)[C@H](CC1CCCCC1)NC(=O)[C@H](CCC(=O)O)NC(=O)C[C@H](O)[C@H](Cc1ccccc1)NC(=O)OCc1ccccc1 | 160 | –
3 | CC(C)[C@H](NC(=O)[C@H](CCC(=O)O)NC(=O)C[C@H](O)[C@H](Cc1ccccc1)NC(=O)OCc1ccccc1)C(N)=O | 82 | Activity [2]: Dose-Dependent Effect
4 | CCCC[C@H](NC(=O)[C@H](CCC(=O)O)NC(=O)C[C@H](O)[C@H](Cc1ccccc1)NC(=O)OCc1ccccc1)C(N)=O | 180 | Activity [2]: Dose-Dependent Effect
5 | CC[C@H](NC(=O)[C@H](CCC(N)=O)NC(=O)C[C@H](O)[C@H](Cc1ccccc1)NC(=O)OCc1ccccc1)C(N)=O | 1200 | –
6 | CC(C)C[C@H](NC(=O)[C@H](CCC(=O)O)NC(=O)C[C@H](O)[C@H](Cc1ccccc1)NC(=O)OCc1ccccc1)C(N)=O | 160 | –
7 | CC(C)CN(C[C@@H](O)[C@H](Cc1ccccc1)NC(=O)O[C@H]1CCOC1)S(=O)(=O)c1ccc(N)cc1 | 750 | –
8 | CC[C@H](C)[C@H](NC(=O)[C@H](CCC(N)=O)NC(=O)C[C@H](O)[C@H](Cc1ccccc1)NC(=O)OCc1ccccc1)C(N)=O | 240 | –
9 | CCC[C@H](NC(=O)[C@H](CCC(N)=O)NC(=O)C[C@H](O)[C@H](Cc1ccccc1)NC(=O)OCc1ccccc1)C(N)=O | 470 | –
10 | CSCC[C@H](NC(=O)[C@H](CCC(N)=O)NC(=O)C[C@H](O)[C@H](Cc1ccccc1)NC(=O)OCc1ccccc1)C(N)=O | 290 | –
11 | NC(=O)[C@H](CCc1ccccc1)NC(=O)[C@H](CCC(=O)O)NC(=O)C[C@H](O)[C@H](Cc1ccccc1)NC(=O)OCc1ccccc1 | 12 | Activity [3]: inactive; Activity [2]: Dose-Dependent Effect; Activity [4]: inactive; Ki [5]: 19000 nM; CC50 [6]: > 80000 nM; CC50 [7]: > 80000 nM; Ki [8]: 620 nM; Ki [9]: 440 nM; CC50 [10]: > 80000 nM; CC50 [11]: > 80000 nM; Ki [12]: 0.032 nM; CC50 [13]: > 80000 nM; Ki [14]: 1600 nM
12 | CC(C)[C@H](NC(=O)[C@H](CCC(N)=O)NC(=O)C[C@H](O)[C@H](Cc1ccccc1)NC(=O)OCc1ccccc1)C(N)=O | 120 | –
13 | C[C@@H](O)[C@H](NC(=O)[C@H](CCC(=O)O)NC(=O)C[C@H](O)[C@H](Cc1ccccc1)NC(=O)OCc1ccccc1)C(N)=O | 250 | –
14 | NC(=O)CC[C@H](NC(=O)C[C@H](O)[C@H](Cc1ccccc1)NC(=O)OCc1ccccc1)C(=O)N[C@H](C(N)=O)c1ccccc1 | 360 | –
15 | CCC[C@H](NC(=O)[C@H](CCC(=O)O)NC(=O)C[C@H](O)[C@H](Cc1ccccc1)NC(=O)OCc1ccccc1)C(N)=O | 410 | –
16 | NC(=O)[C@@H](NC(=O)[C@H](CCC(=O)O)NC(=O)C[C@H](O)[C@H](Cc1ccccc1)NC(=O)OCc1ccccc1)c1ccccc1 | 210 | –
17 | NC(=O)CC[C@H](NC(=O)C[C@H](O)[C@H](Cc1ccccc1)NC(=O)OCc1ccccc1)C(=O)N[C@@H](Cc1ccccc1)C(N)=O | 320 | –
18 | CCCC[C@H](NC(=O)[C@H](CCC(N)=O)NC(=O)C[C@H](O)[C@H](Cc1ccccc1)NC(=O)OCc1ccccc1)C(N)=O | 170 | –
19 | NC(=O)[C@H](Cc1c[nH]c2ccccc12)NC(=O)[C@H](CCC(=O)O)NC(=O)C[C@H](O)[C@H](Cc1ccccc1)NC(=O)OCc1ccccc1 | 340 | –
20 | CC[C@H](C)[C@H](NC(=O)[C@H](CCC(=O)O)NC(=O)C[C@H](O)[C@H](Cc1ccccc1)NC(=O)OCc1ccccc1)C(N)=O | 410 | –
21 | CC(C)[C@H](NC(=O)[C@H](Cc1ccccc1)C[C@H](O)[C@H](Cc1ccccc1)NC(=O)OC(C)(C)C)C(=O)N[C@@H](Cc1ccccc1)C(=O)N1CCOCC1 | 13 | –
22 | CC[C@H](NC(=O)[C@H](CCC(=O)O)NC(=O)C[C@H](O)[C@H](Cc1ccccc1)NC(=O)OCc1ccccc1)C(N)=O | 760 | –
23 | Cc1nc(COc2ccc(C[C@H](NC(=O)O[C@H]3CO[C@H]4OCC[C@H]43)[C@H](O)CN(CC(C)C)S(=O)(=O)c3ccc4c(c3)OCO4)cc2)cs1 [BRECANAVIR] | 350 | –
24 | NC(=O)CC[C@H](NC(=O)C[C@H](O)[C@H](Cc1ccccc1)NC(=O)OCc1ccccc1)C(=O)N[C@@H](CCc1ccccc1)C(N)=O | 64 | –
25 | NC(=O)[C@H](Cc1ccccc1)NC(=O)[C@H](CCC(=O)O)NC(=O)C[C@H](O)[C@H](Cc1ccccc1)NC(=O)OCc1ccccc1 | 390 | –
26 | NC(=O)CC[C@H](NC(=O)C[C@H](O)[C@H](Cc1ccccc1)NC(=O)OCc1ccccc1)C(=O)N[C@@H](CC1CCCCC1)C(N)=O | 400 | –
27 | C[C@@H](O)[C@H](NC(=O)[C@H](CCC(N)=O)NC(=O)C[C@H](O)[C@H](Cc1ccccc1)NC(=O)OCc1ccccc1)C(N)=O | 1300 | –
28 | CSCC[C@H](NC(=O)[C@H](CCC(=O)O)NC(=O)C[C@H](O)[C@H](Cc1ccccc1)NC(=O)OCc1ccccc1)C(N)=O | 280 | –

Reference: ChEMBL document CHEMBL5036316, “Re-emerging Aspartic Protease Targets: Examining Cryptococcus neoformans Major Aspartyl Peptidase 1 as a Target for Antifungal Drug Discovery” (J Med Chem, 2021)
